Source: ChEMBL document CHEMBL1137762, “Design, microwave-assisted synthesis and HIV-RT inhibitory activity of 2-(2,6-dihalophenyl)-3-(4,6-dimethyl-5-(un)substituted-pyrimidin-2-yl)thiazolidin-4-ones” (Bioorg Med Chem, 2009)

What follows are molecules tested against Human immunodeficiency virus type 1 reverse transcriptase (Human immunodeficiency virus 1, UniProt Q72547) (assay: Inhibition of HIV1 reverse transcriptase after 1 hr by ELISA).
Outline: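 Commercial colorimetric RT kit; template/primer complex, biotin- and DIG-labelled dNTPs and RT enzyme in lysis buffer, with or without inhibitor, incubated 1 h at 37 °C. Product captured on streptavidin-coated plate, washed, probed with anti-DIG-peroxidase, then ABTS substrate added; absorbance read at 405 nm.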

Compound	IC50
Cc1nc(N2C(=O)CSC2c2c(F)cccc2Cl)nc(C)c1C (stereo unspecified)	0.38 µM
CCCCCc1c(C)nc(N2C(=O)CSC2c2c(Cl)cccc2Cl)nc1C (stereo unspecified)	74.4 µM
CCCCc1c(C)nc(N2C(=O)CSC2c2c(F)cccc2Cl)nc1C (stereo unspecified)	16 µM
CCCCCc1c(C)nc(N2C(=O)CSC2c2c(F)cccc2Cl)nc1C (stereo unspecified)	16.1 µM
C=CCc1c(C)nc(N2C(=O)CSC2c2c(F)cccc2Cl)nc1C (stereo unspecified)	2.92 µM
Cc1nc(N2C(=O)CSC2c2c(F)cccc2Cl)nc(C)c1CCC#N (stereo unspecified)	2.01 µM
CCc1c(C)nc(N2C(=O)CSC2c2c(F)cccc2Cl)nc1C (stereo unspecified)	0.23 µM
CCCc1c(C)nc(N2C(=O)CSC2c2c(F)cccc2Cl)nc1C (stereo unspecified)	0.85 µM

Second part, the molecule after the results:

IC50	Compound
0.83 µM	Cc1nc(N2C(=O)CSC2c2c(Cl)cccc2Cl)nc(C)c1C (stereo unspecified)
1.02 µM	Cc1nc(N2C(=O)CSC2c2c(Cl)cccc2Cl)nc(C)c1CCC#N (stereo unspecified)
0.77 µM	CCCc1c(C)nc(N2C(=O)CSC2c2c(Cl)cccc2Cl)nc1C (stereo unspecified)
4.29 µM	CCCCc1c(C)nc(N2C(=O)CSC2c2c(Cl)cccc2Cl)nc1C (stereo unspecified)
9.82 µM	Cc1nc(N2C(=O)CSC2c2c(Cl)cccc2Cl)nc(C)c1Br (stereo unspecified)
1.22 µM	C=CCc1c(C)nc(N2C(=O)CSC2c2c(Cl)cccc2Cl)nc1C (stereo unspecified)
1.52 µM	Cc1nc(N2C(=O)CSC2c2c(F)cccc2Cl)nc(C)c1Br (stereo unspecified)
0.26 µM	CCc1c(C)nc(N2C(=O)CSC2c2c(Cl)cccc2Cl)nc1C (stereo unspecified)
